Results on four molecules are retold here after ChEMBL document CHEMBL4811308, “Design, synthesis and broad spectrum antibreast cancer activity of diarylindoles via induction of apoptosis in aggressive breast cancer cells” (Bioorg Med Chem, 2021).

Data set [1] concerns MDA-MB-231. Kind of data set: Cytotoxicity against human MDA-MB-231 cells assessed as reduction in cell viability incubated for 24 hrs by MTT assay. It is filed as functional, cell-based. As to conditions: MDA-MB-231, 24 h. The essentials:
(§1)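 MTT viability: cells seeded at 1 × 10^4/well, grown 24 h, then exposed to a concentration range of compound for 24 h. MTT (5 mg/mL stock) added for 3 h, formazan dissolved in DMSO, absorbance read at 540 nm.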
(Tetrazolium dyes change colour on reduction, which living cells bring about.)

A further data set deals with PC-3. Kind of data set: Cytotoxicity against human PC-3 cells assessed as reduction in cell viability incubated for 24 hrs by MTT assay. It is filed as functional, cell-based. To be noted: PC-3, 24 h. The essentials:
as §1

Data set [2] has as its system MDA-MB-231. Description: Induction of cell cycle arrest in human MDA-MB-231 cells assessed as accumulation at S phase at 2 uM incubated for 24 hrs by PI staining based flow cytometry analysis (reference value: 40.37 to 57.89 %). It is filed as functional.
The test system of data set [3] is MDA-MB-231. Kind of data set: Induction of cell cycle arrest in human MDA-MB-231 cells assessed as accumulation at G2/M phase at 2 uM incubated for 24 hrs by PI staining based flow cytometry analysis (reference value: 4.35 to 19.56 %). It is filed as functional. For orientation: A flow cytometer gives signals particle by particle.
Data set [4] deals with MDA-MB-231. Kind of data set: Induction of cell cycle arrest in human MDA-MB-231 cells assessed as accumulation at S phase at 4 uM incubated for 24 hrs by PI staining based flow cytometry analysis (reference value: 40.37 to 57.89 %). The class given is functional.
In data set [5] the test system is MDA-MB-231. Description: Induction of cell cycle arrest in human MDA-MB-231 cells assessed as accumulation at G2/M phase at 4 uM incubated for 24 hrs by PI staining based flow cytometry analysis (reference value: 4.35 to 19.56 %). It is filed as functional.
Data set [6] concerns MDA-MB-231. Description: Induction of cell cycle arrest in human MDA-MB-231 cells assessed as accumulation at S phase at 6 uM incubated for 24 hrs by PI staining based flow cytometry analysis (reference value: 40.37 to 57.89 %). The class given is functional.
Data set [7] relates to MDA-MB-231. Kind of data set: Induction of cell cycle arrest in human MDA-MB-231 cells assessed as accumulation at G2/M phase at 6 uM incubated for 24 hrs by PI staining based flow cytometry analysis (reference value: 4.35 to 19.56 %). It is filed as functional.
Data set [8] concerns MDA-MB-231. Kind of data set: Induction of apoptosis in human MDA-MB-231 cells assessed as viable cells at 2 uM incubated for 24 hrs by annexin-V-FITC and PI staining based flow cytometry analysis (reference value: 95.27 to 97.16 %). It is filed as functional. As to conditions: read-out: Activity.
The test system of data set [9] is MDA-MB-231. Kind of data set: Induction of apoptosis in human MDA-MB-231 cells assessed as early apoptotic cells at 2 uM incubated for 24 hrs by annexin-V-FITC and PI staining based flow cytometry analysis (reference value: 0.28 to 4.68 %). The class given is functional. A digest of the protocol: (§2)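 MDA-MB-231 cells (1 × 10^6) grown 24 h in six-well plates, then treated for 24 h. Cells trypsinized, PBS-washed and stained with Annexin V-FITC/PI in binding buffer for 10 min in the dark at room temperature. Early/late apoptotic fractions quantified by flow cytometry.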

In data set [10] the test system is MDA-MB-231. Kind of data set: Induction of apoptosis in human MDA-MB-231 cells assessed as necrotic cells at 2 uM incubated for 24 hrs by annexin-V-FITC and PI staining based flow cytometry analysis (reference value: 0.01 to 0.8 %). It is filed as functional.
The test system of data set [11] is MDA-MB-231. Description: Induction of apoptosis in human MDA-MB-231 cells assessed as late apoptotic cells at 4 uM incubated for 24 hrs by annexin-V-FITC and PI staining based flow cytometry analysis (reference value: 0.28 to 0.84 %). The class given is functional.
The subject of data set [12] is MDA-MB-231. Description: Induction of apoptosis in human MDA-MB-231 cells assessed as early apoptotic cells at 6 uM incubated for 24 hrs by annexin-V-FITC and PI staining based flow cytometry analysis (reference value: 0.28 to 4.68 %). It is filed as functional. The essentials: as §2
The test system of data set [13] is MDA-MB-231. Description: Induction of mitochondrial membrane depolarization in human MDA-MB-231 cells at 2 to 6 uM incubated for 24 hrs by JC-1 staining based flow cytometry analysis. The class given is functional, cell-based. To be noted: dose 2-6 µM. The essentials:
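Mitochondrial potential measured in MDA-MB-231 cells (1 × 10^6) seeded in six-well plates for 24 h and treated 24 h. Trypsinized cells PBS-washed and stained with 5 µg/ml JC-1 for 30 min in dark at room temperature. Resuspended in PBS and read by flow cytometry as red aggregate versus monomer fluorescence.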

For data set [14], the system named is MDA-MB-231. Description: Induction in caspase-mediated apoptosis in human MDA-MB-231 cells assessed as decrease in cell viability at 2 uM incubated for 24 hrs in presence of Z-VAD-FMK by MTT assay. The class given is functional, cell-based. A digest of the protocol: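 MDA-MB-231 cells pretreated 2 h with 50 µM Z-VAD-FMK, then exposed to 2 µM compound for 24 h. Viability by MTT (3 h), formazan in DMSO, absorbance at 540 nm. Three independent experiments, mean ± S.E.M.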

Data set [15] has as its target T1, Estrogen receptor (Homo sapiens) (UniProt P03372).
T1 sequence (whole entry): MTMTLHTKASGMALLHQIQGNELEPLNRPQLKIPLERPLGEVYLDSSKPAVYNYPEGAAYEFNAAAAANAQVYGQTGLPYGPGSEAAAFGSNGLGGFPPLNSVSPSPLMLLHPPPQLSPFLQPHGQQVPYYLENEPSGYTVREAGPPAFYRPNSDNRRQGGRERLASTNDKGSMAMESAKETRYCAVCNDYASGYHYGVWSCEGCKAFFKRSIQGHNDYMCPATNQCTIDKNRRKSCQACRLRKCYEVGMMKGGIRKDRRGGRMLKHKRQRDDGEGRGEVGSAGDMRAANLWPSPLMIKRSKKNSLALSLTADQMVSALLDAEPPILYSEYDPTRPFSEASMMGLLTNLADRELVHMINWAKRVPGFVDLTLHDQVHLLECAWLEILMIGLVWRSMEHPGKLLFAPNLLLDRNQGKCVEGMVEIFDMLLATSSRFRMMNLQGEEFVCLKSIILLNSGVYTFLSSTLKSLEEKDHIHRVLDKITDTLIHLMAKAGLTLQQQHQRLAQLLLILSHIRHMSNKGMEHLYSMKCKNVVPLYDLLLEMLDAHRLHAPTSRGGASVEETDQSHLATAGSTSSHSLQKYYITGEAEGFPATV
Description: Transactivation of ERalpha (unknown origin) transfected in human MDA-MB-231 cells at 1 uM by dual luciferase receptor assay. It is filed as cell-based. A digest of the protocol: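 MDA-MB-231 cells grown to 80-90% confluency, transfected with 500 ng of ERα (pSG5 mERα) or ERβ (pSG5-hERβ) expression vector plus pRL-SV40 Renilla for normalization, then reseeded. Cells incubated with E2 (100 nM), compound at 1 µM, or tamoxifen at 1 µM. Dual luciferase readout reported as percent normalized RLU, triplicate experiments with three replicates each.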

The nature of data set [16]: Toxicity in BALB/c mouse xenografted with mouse 4T1 cells assessed as survival rate at 10 to 20 mg/kg, po administered for 21 days and measured on day 21. The class given is organism-based. As to conditions: in vivo, 504 h, dose 10-20 mg/kg, time 21 day. A digest of the protocol:
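Orthotopic syngeneic model: 4T1 cells (7 × 10^5) injected into mammary fat pad of six-week-old female Balb/c mice. Once tumours were measurable at one week, mice were randomized into ten groups. Compound was dissolved in ethanol, diluted in PBS, and given by oral gavage at 10 or 20 mg/kg daily for 21 days; vehicle controls. Body weight and tumour size were measured twice weekly.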

Calls of active or inactive are those of the source. The calls are words filed in the database; no cut-off is given here.

In general, IC50 refers to the midpoint of a concentration-inhibition curve. Turning to `CCN(CC)CCOc1ccc(Cc2c(-c3cc(OC)c(OC)c(OC)c3)n(Cc3ccc(OCCN(CC)CC)cc3)c3ccc(OC)cc23)cc1`, the IC50 turned out to be 2.34 µM in the data set with MDA-MB-231 [1] and 8.31 µM with PC-3. Moreover, the Activity in the data set with MDA-MB-231 [2] amounted to 38.21%; in the data set on MDA-MB-231 [3], 10.07%; in the data set with MDA-MB-231 [4] it was 38.03%; in the data set on MDA-MB-231 [5], 8.09%; in the data set with MDA-MB-231 [6] it was 36.56%; in the data set with MDA-MB-231 [7] it was 5.84%. Moreover, the Activity was 9.52% in the data set with MDA-MB-231 [9]; 4.3% with MDA-MB-231 [10]; 14.66% with MDA-MB-231 [11]; 14.01% with MDA-MB-231 [12]; “Non-Toxic” in data set [16]. In the data set with MDA-MB-231 [8], the viability at 2 µM amounted to 88.2%. For the same molecule, the result in the data set with MDA-MB-231 [13] and with MDA-MB-231 [14] was Active. The outcome in data set [15] was inactive.
As for `COc1ccc2c(c1)c(Cc1ccc(OCCN(C)C)cc1)c(-c1cc(OC)c(OC)c(OC)c1)n2Cc1ccc(OCCN(C)C)cc1`, the figures for the IC50 in the data set on MDA-MB-231 [1] and in the data set with PC-3 were 3.78 µM and 5.82 µM, respectively. The Activity in the data set on MDA-MB-231 [2] is 38.78%; in the data set with MDA-MB-231 [3], 0.79%; in the data set on MDA-MB-231 [4] it was 38.65%; with MDA-MB-231 [5], 0.22%; with MDA-MB-231 [6], 35.63%; with MDA-MB-231 [7], 0%. Besides, the Activity with MDA-MB-231 [9] was 11.63%; in the data set with MDA-MB-231 [10], 2.34%; with MDA-MB-231 [11], 20.05%; in the data set with MDA-MB-231 [12], 39.6%; in data set [16], “Non-Toxic”. In addition, the viability at 2 µM with MDA-MB-231 [8] was 80.7%. Also, in the data set with MDA-MB-231 [13], the outcome was Active. Further, the result (in the data set on MDA-MB-231 [14]; in data set [15]) was inactive.
As for `COc1ccc2c(c1)c(Cc1ccc(OC(C)CN(C)C)cc1)c(-c1cc(OC)c(OC)c(OC)c1)n2Cc1ccc(OC(C)CN(C)C)cc1` (stereo not drawn), the IC50 in the data set with MDA-MB-231 [1] amounted to 3.88 µM; in the data set on PC-3 it was 6.72 µM. Moreover, the Activity was 40.83% in the data set with MDA-MB-231 [2]; 12.85% in the data set on MDA-MB-231 [3]; 40.83% in the data set with MDA-MB-231 [4]; 9.55% in the data set on MDA-MB-231 [5]; 42.27% in the data set on MDA-MB-231 [6]; 8.37% with MDA-MB-231 [7]. The Activity in the data set on MDA-MB-231 [9] was 17.38%; in the data set on MDA-MB-231 [10], 3.43%; in the data set with MDA-MB-231 [11], 15.18%; in the data set with MDA-MB-231 [12] it was 20.52%; in data set [16], “Non-Toxic”. Also, the viability at 2 µM with MDA-MB-231 [8] was determined as 72.5%. The outcome in the data set with MDA-MB-231 [13] was Active. Further, the outcome (in the data set with MDA-MB-231 [14]; in data set [15]) was inactive.
Take `COc1ccc2c(c1)c(Cc1ccc(OCCN3CCCCC3)cc1)c(-c1cc(OC)c(OC)c(OC)c1)n2Cc1ccc(OCCN2CCCCC2)cc1`: the figures for the IC50 in the data set on MDA-MB-231 [1] and in the data set with PC-3 were 2.42 µM and 7.07 µM, respectively. Also, the Activity with MDA-MB-231 [2] was 34.3%; with MDA-MB-231 [3] it was 12.45%; with MDA-MB-231 [4], 29.41%; with MDA-MB-231 [5], 15.43%; in the data set on MDA-MB-231 [6] it was 29.41%; in the data set on MDA-MB-231 [7], 8.91%. In addition, the Activity is reported as 12.28% in the data set with MDA-MB-231 [9]; 2.01% with MDA-MB-231 [10]; 26.25% in the data set on MDA-MB-231 [11]; 17.19% with MDA-MB-231 [12]; “Non-Toxic” in data set [16]. Besides, in the data set with MDA-MB-231 [8], the viability at 2 µM came to 81.5%. The result in the data set with MDA-MB-231 [13] and in the data set on MDA-MB-231 [14] was Active. Further, in data set [15], the result was inactive.
